Results reported in ChEMBL document CHEMBL2380287, “PEG mediated synthesis and pharmacological evaluation of some fluoro substituted pyrazoline derivatives as antiinflammatory and analgesic agents” (2013).

Tested on: Rattus norvegicus
Assay: Analgesic activity in rat at 25 mg/kg, po after 60 mins by radiant heat tail flick method relative to control
Type: functional
Settings: 1 h
Summary of the method: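 Rats, six per group, were dosed orally at 25 mg/kg. Analgesia was measured at 60 min by the radiant heat tail flick method and expressed as percentage analgesia. Animals were kept on a 12/12 h light/dark cycle with free access to water and standard pellet diet.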

**Q.** `CC(=O)N1N=C(c2ccc(F)cc2)CC1c1cn(-c2ccccc2)nc1-c1ccc(F)cc1` (stereo not given) was tested. Which inhibition in vivo at 25 mg/kg did it give?
**A.** Its inhibition in vivo at 25 mg/kg is 43%.

**Q.** With `CC(=O)N1N=C(c2ccc(F)cc2)CC1c1cn(-c2ccccc2)nc1-c1ccc(Cl)cc1` (stereo not given) as the compound, how does the inhibition in vivo at 25 mg/kg read?
**A.** Its inhibition in vivo at 25 mg/kg is 44%.

**Q.** With `CC(=O)N1N=C(c2ccc(F)cc2)CC1c1cn(-c2ccccc2)nc1-c1ccc(Br)cc1` (stereo not given) as the compound, how does the inhibition in vivo at 25 mg/kg read?
**A.** Its inhibition in vivo at 25 mg/kg is 71%.

**Q.** `CC(=O)N1N=C(c2ccc(F)cc2)CC1c1cn(-c2ccccc2)nc1-c1ccc(C)cc1` (stereo not given) was tested. Which inhibition in vivo at 25 mg/kg did it give?
**A.** Its inhibition in vivo at 25 mg/kg is 110%.

**Q.** How did the inhibition in vivo at 25 mg/kg turn out when `COc1ccc(-c2nn(-c3ccccc3)cc2C2CC(c3ccc(F)cc3)=NN2C(C)=O)cc1` (stereo not given) was run?
**A.** Its inhibition in vivo at 25 mg/kg is 66%.

**Q.** For `CC(=O)N1N=C(c2ccc(F)cc2)CC1c1cn(-c2ccccc2)nc1-c1cccc([N+](=O)[O-])c1` (stereo not given), which inhibition in vivo at 25 mg/kg is on record?
**A.** The inhibition in vivo at 25 mg/kg was 109%.

**Q.** With `CC(=O)N1N=C(c2ccc(F)cc2)CC1c1cn(-c2ccccc2)nc1-c1ccccc1` (stereo not given) as the compound, how does the inhibition in vivo at 25 mg/kg read?
**A.** Its inhibition in vivo at 25 mg/kg is 35%.

**Q.** Which inhibition in vivo at 25 mg/kg does the source give for `Fc1ccc(C2=NN(c3ccccc3)C(c3cn(-c4ccccc4)nc3-c3ccc(F)cc3)C2)cc1` (stereo not given) here?
**A.** The inhibition in vivo at 25 mg/kg was 41%.

**Q.** With `Fc1ccc(C2=NN(c3ccccc3)C(c3cn(-c4ccccc4)nc3-c3ccc(Cl)cc3)C2)cc1` (stereo not given) as the compound, how does the inhibition in vivo at 25 mg/kg read?
**A.** The inhibition in vivo at 25 mg/kg was 43%.

**Q.** With `Fc1ccc(C2=NN(c3ccccc3)C(c3cn(-c4ccccc4)nc3-c3ccc(Br)cc3)C2)cc1` (stereo not given) as the compound, how does the inhibition in vivo at 25 mg/kg read?
**A.** Its inhibition in vivo at 25 mg/kg is 71%.

**Q.** For `Cc1ccc(-c2nn(-c3ccccc3)cc2C2CC(c3ccc(F)cc3)=NN2c2ccccc2)cc1` (stereo not given), which inhibition in vivo at 25 mg/kg is on record?
**A.** The inhibition in vivo at 25 mg/kg was 110%.

**Q.** `COc1ccc(-c2nn(-c3ccccc3)cc2C2CC(c3ccc(F)cc3)=NN2c2ccccc2)cc1` (stereo not given) was tested. Which inhibition in vivo at 25 mg/kg did it give?
**A.** The inhibition in vivo at 25 mg/kg was 66%.

**Q.** With `O=[N+]([O-])c1cccc(-c2nn(-c3ccccc3)cc2C2CC(c3ccc(F)cc3)=NN2c2ccccc2)c1` (stereo not given) as the compound, how does the inhibition in vivo at 25 mg/kg read?
**A.** Its inhibition in vivo at 25 mg/kg is 108%.

**Q.** With `Fc1ccc(C2=NN(c3ccccc3)C(c3cn(-c4ccccc4)nc3-c3ccccc3)C2)cc1` (stereo not given) as the compound, how does the inhibition in vivo at 25 mg/kg read?
**A.** The inhibition in vivo at 25 mg/kg was 35%.

**Q.** `CC(=O)Oc1ccccc1C(=O)O` [ASPIRIN] was tested. Which inhibition in vivo at 25 mg/kg did it give?
**A.** Its inhibition in vivo at 25 mg/kg is 119%.
